Data reported in ChEMBL document CHEMBL1157506, “Synthesis and pharmacological characterization of chiral pyrrolidinylfuran derivatives: the discovery of new functionally selective muscarinic agonists” (J Med Chem, 2008).

Experiments:
[1] = organism: Cavia porcellus; assay: Intrinsic activity at muscarinic M2 receptor in guinea pig atrium assessed as effect on inotropic activity relative to control; assay type: tissue-based; conditions: Cardiac atrium
Method in brief: (§1)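 Left atria in PSS at 30 °C, paced via platinum electrodes (1 ms, 1 Hz, 5-10 V). Inotropic force recorded isometrically after 2 h equilibration. A cumulative APE reference curve was obtained, then cumulative agonist curves. Responses are expressed as % of the control maximal response.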

[2] = organism: Cavia porcellus; assay: Intrinsic activity at muscarinic M1/M4 receptor in guinea pig lung assessed as effect on tissue contraction relative to control
[3] = organism: Cavia porcellus; assay: Intrinsic activity at muscarinic M3 receptor in guinea pig ileum assessed as effect on tissue tension changes relative to control; assay type: tissue-based
Method in brief: (§2)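 Ileum tension changes recorded isotonically after 30 min equilibration. APE curves were run at 30 min intervals; the first was discarded and the second was taken as control. Cumulative agonist curves followed, with responses expressed as % of the control maximum. Parallel reference-only tissues served as sensitivity checks.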

[4] = biological target: T1, Muscarinic acetylcholine receptor M1 (Homo sapiens, UniProt P11229); assay: Displacement of [3H]NMS from human muscarinic M1 receptor expressed in CHO cells by liquid scintillation counter; assay type: cell-based
T1 sequence (P11229 whole entry): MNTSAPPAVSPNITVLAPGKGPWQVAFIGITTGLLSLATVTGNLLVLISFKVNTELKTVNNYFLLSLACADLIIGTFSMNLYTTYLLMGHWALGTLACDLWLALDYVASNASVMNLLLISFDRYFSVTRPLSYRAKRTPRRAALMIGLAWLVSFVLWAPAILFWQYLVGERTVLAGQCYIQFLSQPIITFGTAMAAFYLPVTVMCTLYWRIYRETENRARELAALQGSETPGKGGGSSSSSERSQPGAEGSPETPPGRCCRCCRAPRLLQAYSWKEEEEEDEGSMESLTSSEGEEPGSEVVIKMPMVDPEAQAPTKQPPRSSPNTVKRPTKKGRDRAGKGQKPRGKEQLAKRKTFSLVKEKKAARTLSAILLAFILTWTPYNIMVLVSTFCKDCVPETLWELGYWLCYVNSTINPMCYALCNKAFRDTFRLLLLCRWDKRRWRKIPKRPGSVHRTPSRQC

[5] = biological target: T2, Muscarinic acetylcholine receptor M4 (Homo sapiens, UniProt P08173); assay: Displacement of [3H]NMS from human muscarinic M4 receptor expressed in CHO cells by liquid scintillation counter; assay type: cell-based
T2 sequence (P08173 whole entry): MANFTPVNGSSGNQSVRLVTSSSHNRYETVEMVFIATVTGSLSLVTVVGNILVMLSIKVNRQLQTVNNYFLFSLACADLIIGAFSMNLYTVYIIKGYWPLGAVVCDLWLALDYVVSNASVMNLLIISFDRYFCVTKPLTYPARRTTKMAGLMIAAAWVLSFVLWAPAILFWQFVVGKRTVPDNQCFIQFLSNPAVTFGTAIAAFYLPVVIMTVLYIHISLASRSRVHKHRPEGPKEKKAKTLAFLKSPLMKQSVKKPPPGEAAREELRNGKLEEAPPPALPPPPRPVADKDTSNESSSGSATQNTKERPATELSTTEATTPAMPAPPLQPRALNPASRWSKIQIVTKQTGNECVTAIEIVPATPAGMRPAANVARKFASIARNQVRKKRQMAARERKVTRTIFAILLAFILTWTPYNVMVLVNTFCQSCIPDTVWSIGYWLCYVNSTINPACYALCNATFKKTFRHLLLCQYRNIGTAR
Method in brief: (§3)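 Membrane protein was 70 µg/mL for hm2, 50 µg/mL for hm4 and 25 µg/mL for hm5. Incubation was 120 min at room temperature in 25 mM sodium phosphate with 5 mM MgCl2, pH 7.4. GF/C filtration and scintillation counting followed; duplicates.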

[6] = biological target: T3, Muscarinic acetylcholine receptor M2 (Homo sapiens, UniProt P08172); assay: Displacement of [3H]NMS from human muscarinic M2 receptor expressed in CHO cells by liquid scintillation counter; assay type: cell-based; method in brief: as §3
T3 sequence (P08172 whole entry): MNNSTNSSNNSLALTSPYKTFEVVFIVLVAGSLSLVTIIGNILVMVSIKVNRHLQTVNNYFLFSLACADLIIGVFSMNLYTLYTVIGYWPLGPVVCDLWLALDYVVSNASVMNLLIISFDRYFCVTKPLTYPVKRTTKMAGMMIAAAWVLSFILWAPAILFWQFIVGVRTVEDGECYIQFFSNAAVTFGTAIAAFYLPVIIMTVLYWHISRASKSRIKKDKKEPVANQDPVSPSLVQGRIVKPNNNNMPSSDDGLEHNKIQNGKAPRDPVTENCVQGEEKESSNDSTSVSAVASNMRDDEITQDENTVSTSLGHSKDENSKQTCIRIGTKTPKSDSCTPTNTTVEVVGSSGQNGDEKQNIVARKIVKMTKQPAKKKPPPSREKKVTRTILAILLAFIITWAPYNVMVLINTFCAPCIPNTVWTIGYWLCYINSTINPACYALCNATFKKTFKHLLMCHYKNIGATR

[7] = biological target: T4, Muscarinic acetylcholine receptor M5 (Homo sapiens, UniProt P08912); assay: Displacement of [3H]NMS from human muscarinic M5 receptor expressed in CHO cells by liquid scintillation counter; assay type: cell-based; method in brief: as §3
T4 sequence (P08912 whole entry): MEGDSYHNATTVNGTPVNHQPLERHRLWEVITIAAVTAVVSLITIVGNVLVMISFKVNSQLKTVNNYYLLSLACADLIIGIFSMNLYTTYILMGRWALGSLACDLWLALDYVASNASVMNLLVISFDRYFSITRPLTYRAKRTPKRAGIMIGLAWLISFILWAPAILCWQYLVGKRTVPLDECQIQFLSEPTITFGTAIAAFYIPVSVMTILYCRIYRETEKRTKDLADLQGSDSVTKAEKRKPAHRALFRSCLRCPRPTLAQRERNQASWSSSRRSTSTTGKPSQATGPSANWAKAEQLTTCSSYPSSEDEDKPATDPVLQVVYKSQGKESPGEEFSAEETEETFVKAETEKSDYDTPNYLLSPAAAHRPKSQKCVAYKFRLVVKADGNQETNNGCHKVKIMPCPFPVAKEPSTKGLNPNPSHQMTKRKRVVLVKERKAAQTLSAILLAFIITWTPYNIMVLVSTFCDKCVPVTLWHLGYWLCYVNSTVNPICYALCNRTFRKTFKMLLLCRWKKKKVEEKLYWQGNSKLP

[8] = biological target: Muscarinic acetylcholine receptor M3 (Homo sapiens, UniProt P20309); assay: Displacement of [3H]NMS from human muscarinic M3 receptor expressed in CHO cells by liquid scintillation counter; assay type: cell-based
[9] = Agonist activity at muscarinic M2 receptor in guinea pig atrium assessed as effect on inotropic activity; assay type: functional, Cavia porcellus, Cardiac atrium; method in brief: as §1
[10] = Antagonist activity at muscarinic M1/M4 receptor in guinea pig lung assessed as effect on tissue contraction; assay type: functional, Cavia porcellus
[11] = Agonist activity at muscarinic M3 receptor in guinea pig ileum assessed as effect on tissue tension changes; assay type: functional, Cavia porcellus; method in brief: as §2
[12] = Antagonist activity at muscarinic M1/M4 receptor in New Zealanda white rabbit vas deferens assessed as effect on isometric tissue contraction; assay type: functional, Oryctolagus cuniculus
Method in brief: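 Rabbit vas deferens bathed at 30 °C with 10^-6 M yohimbine and 10^-8 M tripitramine to block α2-adrenoceptors and M2 receptors. Electrically stimulated with square-wave pulses (0.1 ms, 2 Hz, 10-15 V) and equilibrated 1 h. Isometric contractions recorded during a cumulative dose-response curve to McN-A-343. Responses are expressed as % of maximal control-curve response, with parallel reference-agonist-only tissues run.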

[13] = organism: Oryctolagus cuniculus; assay: Intrinsic activity at muscarinic M1/M4 receptor in New Zealanda white rabbit vas deferens assessed as effect on isometric tissue contraction relative to control; assay type: tissue-based
Method in brief: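 Vas deferens in solution with 10^-6 M yohimbine and 10^-8 M tripitramine at 30 °C, field-stimulated (0.1 ms, 2 Hz, 10-15 V). Contractions recorded isometrically after 1 h equilibration. A cumulative McN-A-343 reference curve was built, then cumulative curves to the test agonist. Responses are expressed as % of the control curve's maximum. Parallel reference-only tissues served as sensitivity checks.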

[14] = Agonist activity at muscarinic M1/M4 receptor in guinea pig lung assessed as effect on tissue contraction; assay type: functional, Cavia porcellus

Chain of Muscarinic acetylcholine receptor M3 (P20309 whole entry): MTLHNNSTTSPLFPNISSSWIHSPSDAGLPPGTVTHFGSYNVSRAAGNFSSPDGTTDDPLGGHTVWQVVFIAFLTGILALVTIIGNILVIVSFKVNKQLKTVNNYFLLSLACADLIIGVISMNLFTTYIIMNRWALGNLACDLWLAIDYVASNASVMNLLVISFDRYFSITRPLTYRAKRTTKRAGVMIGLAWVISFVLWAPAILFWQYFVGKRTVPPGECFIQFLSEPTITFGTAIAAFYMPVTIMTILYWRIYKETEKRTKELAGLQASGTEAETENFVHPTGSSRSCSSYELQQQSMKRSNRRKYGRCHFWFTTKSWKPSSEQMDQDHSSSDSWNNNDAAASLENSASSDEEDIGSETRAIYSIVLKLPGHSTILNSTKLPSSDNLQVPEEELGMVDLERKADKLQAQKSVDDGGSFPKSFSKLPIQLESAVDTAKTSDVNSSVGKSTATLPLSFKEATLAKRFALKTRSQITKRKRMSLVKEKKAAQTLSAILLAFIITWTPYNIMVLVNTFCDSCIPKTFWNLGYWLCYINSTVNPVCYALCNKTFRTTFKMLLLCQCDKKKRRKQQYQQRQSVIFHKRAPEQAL

Row | SMILES | Intrinsic activity [1] | Intrinsic activity [2] | Intrinsic activity [3] | Ki [4] | Ki [5] | Ki [6] | Ki [7] | Ki [8] | pD2 [9] | pKb [10] | pD2 [11] | pKb [12] | pD2 [10] | Intrinsic activity [13] | pD2 [14]
1 | C[N+](C)(C)CCOC(N)=O.[Cl-] [CARBACHOL] | 1 | 1 | 1 |  |  |  |  |  |  |  |  |  |  |  | 
2 | c1coc([C@@H]2CCCN2)c1 |  |  |  | 63.1 µM | 102 µM | 107 µM | 47.9 µM | 43.7 µM |  |  |  |  |  |  | 
3 | Cc1ccc(C2CCCN2)o1 (racemic) | 1 |  | 0.97 | 38 µM | 51.3 µM | 4.27 µM | 19.1 µM | 18.2 µM | 6.66 | 5.51 | 5.57 |  |  |  | 
4 | Cc1ccc([C@H]2CCC[N+]2(C)C)o1.[I-] | 0.44 |  | 0.26 | 13.8 µM | 13.8 µM | 2.69 µM | 9.55 µM | 7.76 µM | 7.66 | <5 | 7.1 | 5.67 |  |  | 
5 | C[N+]1(C)CCCC1c1ccco1.[I-] (racemic) | 0.38 |  | 0.19 | 5.25 µM | 6.46 µM | 3.72 µM | 3.16 µM | 2.75 µM | 6.65 |  | 5.65 |  | <5 | 0.26 | 
6 | CN1CCCC1c1ccco1 (racemic) | 0.4 | 0.25 | 0.35 | 33.1 µM | 69.2 µM | 41.7 µM | 44.7 µM | 44.7 µM | 7.25 |  | 5.7 |  |  | 0.22 | 6.87
7 | C[N+](C)(C)CC#CCOC(=O)Nc1cccc(Cl)c1 |  |  |  | 1.95 µM | 9.12 µM | 3.24 µM | 3.8 µM | 2.4 µM |  |  |  |  |  | 1 | 
8 | c1coc(C2CCCN2)c1 (racemic) |  |  |  | 178 µM | 87.1 µM | 29.5 µM | 16.6 µM | 11.5 µM |  |  |  |  |  |  | 
9 | C#CCOC(=O)C1=CCCN(C)C1 [ARECAIDINE PROPARGYL ESTER] | 1 | 1 | 1 |  |  |  |  |  | 8.67 |  | 7.64 |  |  | 1 | 5.56
10 | CN1CCC[C@H]1c1ccco1 | 0.65 | 0.33 | 0.37 | 43.7 µM | 56.2 µM | 30.9 µM | 63.1 µM | 52.5 µM | 6.82 |  | 5.83 |  |  | 0.3 | 6.72
11 | Cc1ccc([C@H]2CCCN2C)o1 | 0.32 |  | 0.22 | 44.7 µM | 58.9 µM | 19.5 µM | 31.6 µM | 28.8 µM | 6.4 | <5 | 4.93 | <5 |  |  | 
12 | Cc1ccc([C@@H]2CCCN2)o1 | 0.6 |  | 1 | 155 µM | 209 µM | 28.8 µM | 138 µM | 148 µM | 6.1 | 5 | 5 | <5 |  |  | 
13 | c1coc([C@H]2CCCN2)c1 |  |  |  | 46.8 µM | 89.1 µM | 77.6 µM | 31.6 µM | 25.1 µM |  |  |  |  |  |  | 
14 | Cc1ccc(C2CCC[N+]2(C)C)o1.[I-] (racemic) | 0.33 |  | 0.28 | 7.41 µM | 4.37 µM | 1.91 µM | 4.68 µM | 6.92 µM | 7.55 | <5 | 7.25 |  |  |  | 
15 | C[N+]1(C)CCC[C@@H]1c1ccco1.[I-] | 0.4 |  | 0.25 | 51.3 µM | 28.2 µM | 14.1 µM | 23.4 µM | 17.8 µM | 6.49 |  | 5.37 |  | <5 | 0.28 | 
16 | Cc1ccc(C[N+](C)(C)C)o1 |  |  |  | 7.94 µM | 6.31 µM | 0.955 µM | 6.92 µM | 6.17 µM |  |  |  |  |  |  | 
17 | C[N+]1(C)CCC[C@H]1c1ccco1.[I-] | 0.3 |  | 0.41 | 30.9 µM | 21.4 µM | 7.41 µM | 20.9 µM | 21.4 µM | 7.19 | <5 | 5.77 |  |  | 0.21 | 
18 | CN1CCC[C@@H]1c1ccco1 | 0.45 |  | 0.31 | 77.6 µM | 79.4 µM | 47.9 µM | 75.9 µM | 81.3 µM | 7.38 | <5 | 5.65 |  |  | 0.47 | 
